Data set [1] can be described thus: Metabolic stability in pooled mouse liver microsomes. Type of data set: in vitro ADME. The method in brief: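 Microsomes pooled from ~100 B6C3F1 mice (9–10 weeks old). Triplicate incubations: 25 μM test compound with 0.25 mg/mL protein in 50 mM phosphate (pH 7.4), 0.1% DMSO, preincubated 5 min at 37°C, then started with 1 mM NADPH. Samples taken at 0–60 min and quenched in ice-cold 10% perchloric acid with internal standard. LC-MS/MS peak-area ratios used; t½ from substrate disappearance. No-NADPH and heat-inactivated controls included.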

Data set [2] in a line: In vivo pharmacokinetics in male BALB/c mice.
The test system of another data set is Caco-2 cell monolayers. Description: Caco-2 bidirectional permeability assay. Type of data set: in vitro ADME. The settings on record: A-to-B and B-to-A. On the technique in general: Caco-2 monolayers are a common model of the intestinal barrier.
Another data set deals with Visceral leishmaniasis. The settings on record: cited from earlier work.

Each structure is given as a SMILES string. Structures can show the parent of a compound that is named as a salt. Some results are limits rather than exact numbers.

With `NC[C@@H]1O[C@H](O[C@H]2[C@@H](O)[C@H](O[C@@H]3[C@@H](O)[C@H](N)C[C@H](N)[C@H]3O[C@H]3O[C@H](CO)[C@@H](O)[C@H](O)[C@H]3N)O[C@@H]2CO)[C@H](N)[C@@H](O)[C@@H]1O` [paromomycin, Paromomycin sulfate], in data set [1], the “Stability in mouse liver microsomes (in words)” value is reported as “unstable”. Also, the “Plasma clearance as % of hepatic (liver) blood flow” value in data set [2] (IV, mice) was under 10%. In addition, the clearance – broadly, a measure of how efficiently the substance is removed, as volume per time – in data set [2] (male, BALB/c, mouse, plasma, iv, 15 mg/kg, CL, normal saline) worked out at 8 mL/min/kg. The “Caco-2 permeability (in words)” value in the data set on Caco-2 cell monolayers was “negligible permeability”; in the data set with Caco-2 cell monolayers (listed as Paromomycin), “low permeability”. Moreover, the Cure rate entry in the data set with Visceral leishmaniasis (after 6 months, treatment with paromomycin i.m.) was “About 95%”. For the same compound, the “Toxicity (in words)” value in the data set on Visceral leishmaniasis (i.m. route) was “no nephrotoxicity and reversible ototoxicity”.
